Our source for the Km values is article PMC8367640 (Journal of Applied Glycoscience, 2021).

In the experiment the test system is BlAga3. Put plainly: HPAEC-PAD of released products. Type of experiment: biochemical, Bifidobacterium longum subsp. longum. The following applies: 50 mM sodium acetate pH 6.0, 45 °C, 20 min. A digest of the protocol:
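His-tagged recombinant BlAga3, TALON-purified (50 mM imidazole fraction, desalted). Enzyme in 50 mM sodium acetate pH 6.0 at 45 °C for 20 min: 0.20 μg/mL with 0.1–10 mM α-D-Gal-(1→3)-L-Ara, or 0.79 μg/mL with 1.0–50 mM raffinose. Stopped with 5 % TCA; released sugars quantified by HPAEC-PAD (NaOH/sodium acetate gradient).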

The structures appear in SMILES notation.

Regarding `OC[C@H]1O[C@H](O[C@H]2[C@@H](O)COC(O)[C@@H]2O)[C@H](O)[C@@H](O)[C@H]1O` (stereo partly drawn) [GA, α-D-Gal-(1→3)-L-Ara], the Km (0.1–10 mM substrate) came out at 0.774 ± 0.014 mM.

In the case of `OC[C@H]1O[C@H](OC[C@H]2O[C@H](O[C@]3(CO)O[C@H](CO)[C@@H](O)[C@@H]3O)[C@H](O)[C@@H](O)[C@@H]2O)[C@H](O)[C@@H](O)[C@H]1O` [Raffinose], the Km (1.0-50 mM substrate) stood at 29.5 ± 1 mM.
